High-throughput results from PubChem.
The list is not random: actives were taken first. Their share in the collection is about 1.5%.
697 NFkB inh: lowers PMA/ionomycin-induced NF-kB signal in 697 B cells. 697 B-cell NF-kB luciferase reporter, 16 h. inhibition, % at 4 µM. 330,000 compounds, 0.33% hits. AID 435022; in the data active means inhibition above about 35%
GalR3 antag: human GalR3 antagonism; 360,000 compounds, 0.44% hits; inhibition, % at 3 µM; O60755; HEK293 GalR3-CNG cAMP membrane potential fluorescence; galR3 body fused to GalR1 C-terminus;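 active means inhibition above the screen-wide average plus 3 SD, cut at about 13% in these data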;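 further: forskolin and galanin both at EC90 stimulate the cells; cAMP rise reported by CNG channel membrane potential dye signal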
Target sequence (O60755 1-299 limits assumed): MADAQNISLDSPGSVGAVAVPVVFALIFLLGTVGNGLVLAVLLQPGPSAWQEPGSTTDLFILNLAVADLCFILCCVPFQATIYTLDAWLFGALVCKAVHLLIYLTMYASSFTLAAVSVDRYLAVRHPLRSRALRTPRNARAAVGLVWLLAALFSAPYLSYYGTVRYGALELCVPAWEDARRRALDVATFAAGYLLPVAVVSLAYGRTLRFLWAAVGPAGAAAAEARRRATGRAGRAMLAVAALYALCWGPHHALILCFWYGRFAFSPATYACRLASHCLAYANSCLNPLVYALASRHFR
NR2E3 ag-1: human photoreceptor-specific nuclear receptor agonism; 360,000 compounds, 0.35% hits; CHO-S Gal4-NCOR/VP16-NR2E3 two-hybrid, luciferase; inhibition of corepressor binding, % at 3.98 µM; Q9Y5X4;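 active means inhibition above the mean of all tested compounds plus 3 SD, cut at about 70% in these data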;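 further: higher means lower luciferase signal from less NR2E3 corepressor binding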
Jurkat NFkB inh: lowers PMA/ionomycin-induced NF-kB signal in Jurkat cells; PMA/ionomycin-induced NF-kB luciferase reporter, luminescence; inhibition, % at 4 µM; 330,000 compounds, 0.53% hits; AID 435003; in the data active means inhibition above about 50%
GASC-1 inh: blocks human GASC-1 demethylase activity; GST-JMJD2C(1-420) H3K9me3 demethylation, DELFIA europium; inhibition, % at 2.35 µM; 330,000 compounds, 0.069% hits; Q9H3R0;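 active means more than half of a compound's replicate wells show inhibition beyond 50%, single wells judged on their own value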;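 further: signal counts dimethyl H3K9 product captured on neutravidin plate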
Target sequence (Q9H3R0 1-420 limits assumed): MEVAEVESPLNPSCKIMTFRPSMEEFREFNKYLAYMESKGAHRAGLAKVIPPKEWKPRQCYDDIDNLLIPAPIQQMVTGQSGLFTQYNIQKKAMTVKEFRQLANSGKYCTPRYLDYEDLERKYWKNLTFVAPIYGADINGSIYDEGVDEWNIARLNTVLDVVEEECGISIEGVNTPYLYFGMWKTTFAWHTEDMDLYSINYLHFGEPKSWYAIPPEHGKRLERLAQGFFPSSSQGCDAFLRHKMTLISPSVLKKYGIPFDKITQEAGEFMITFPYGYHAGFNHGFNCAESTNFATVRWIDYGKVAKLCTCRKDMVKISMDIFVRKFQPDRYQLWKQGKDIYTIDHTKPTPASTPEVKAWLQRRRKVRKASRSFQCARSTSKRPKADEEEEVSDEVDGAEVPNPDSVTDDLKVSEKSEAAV
NR2E3 ag-2: activates human photoreceptor nuclear receptor NR2E3 | Q9Y5X4 | inhibition of corepressor binding, % at 4.78 µM | GST-NR2E3/biotin-RetCOR TR-FRET, 1536-well | 320,000 compounds, 0.12% hits;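 active means percent inhibition above the cutoff of mean plus 3 SD of all tested compounds, set per screening campaign, cut at about 20% in these data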
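System: GST-NR2E3 and biotin-RetCOR proteins; probe or stimulus: 7 nM biotin-RetCOR; doses: compound at 4.8 µM, single dose; schedule: Compound–protein incubation for 5 h at 4 °C; detection: time-resolved FRET; read-out: percent inhibition; controls: biotin wells as high control, 0.6% DMSO wells as low control; format: 1536-well plates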
NR2E3 ag confirm-1: confirmation of human NR2E3 nuclear receptor agonists; shares compounds with NR2E3 ag-2; cell-free NR2E3 corepressor release, TR-FRET, 5 h; activation (reported as inhibition), % at 3.98 µM; 360 compounds, 39% hits; AID 2379; in the data active means activation above about 20%
PPARg-NCOR2 ag: PPARg-NCOR2 interaction agonism, NR2E3 counter-screen; TR-FRET PPARg-NCOR2 coregulator interaction, biochemical; inhibition, % at 3.98 µM; shares compounds with NR2E3 ag-2; 360 compounds, 45% hits; in the data active means inhibition above about 20%
Jurkat NFkB conf: lowers PMA/ionomycin-induced NF-kB signal in Jurkat cells; shares compounds with Jurkat NFkB inh; Jurkat NF-kB luciferase, 16 h; inhibition, % at 4 µM; 2,700 compounds, 27% hits; AID 435020;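 active means inhibition reaching about 45% at 4 µM in either replicate, limit read from the data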
NR2E3 ag confirm-2: NR2E3 agonism confirmed in two-hybrid assay | shares compounds with NR2E3 ag-1 | CHO-S mammalian two-hybrid NR2E3-NCOR, luciferase luminescence | inhibition, % at 3.98 µM | 2,300 compounds, 51% hits | AID 624378;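 active means average inhibition above a cutoff equal to the mean inhibition of all tested compounds plus one SD, cut at about 70% in these data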
VP16 counter: GAL4-VP16 reporter inhibition in NR2E3 agonist counterscreen. shares compounds with NR2E3 ag-1. CHO-S GAL4-VP16 luciferase reporter, luminescence. inhibition, % at 3.98 µM. 2,300 compounds, 29% hits;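 active means mean inhibition above a cutoff equal to the average over all tested compounds plus one standard deviation, cut at about 70% in these data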;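 further: luciferase from a UAS reporter driven by GAL4-VP16 transactivation; higher means less reporter light so more repression of VP16 activity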
Numbers stand for hits; n = inactive; x = no result given.

SMILES | 697 NFkB inh | GalR3 antag | NR2E3 ag-1 | Jurkat NFkB inh | GASC-1 inh | NR2E3 ag-2 | Jurkat NFkB conf | others
O=C(CCC(=O)N1CCOCC1)NCCc1ccccc1 | n | n | n | n | n | n | x
Cc1cccc(NS(=O)(=O)c2ccc(-c3cnc(C4CC4)o3)cc2)c1C | n | n | 83 | 60 | n | n | 66 | NR2E3 ag confirm-2=77;VP16 counter=n
CSc1ccc(S(=O)(=O)N2c3ccccc3CC2C)cc1 (stereo not drawn) | n | n | n | 55 | n | n | n
CCOC(=O)c1c(C)[nH]c(C(=O)OCc2ccccc2F)c1C | n | n | n | n | n | n | n
C#CCOCCOCCOCCNc1nc(N2CCN(C(=O)CCCCCCCCCCNC(=O)[C@H](CCCCN)n3cc(C[C@@H](C)CC)nn3)CC2)nc(N2CCN(C(=O)CCCCCCCCCCNC(=O)[C@@H]([C@H](C)O)n3cc(C)nn3)CC2)n1 | n | x | n | 91 | n | n | n
O=C(O)CCC(=O)Nc1ccc(C(=O)OCC(=O)c2ccc(Cl)cc2Cl)cc1 | n | n | n | n | n | n | x
CCOC(=O)c1c(C)[nH]c(C(=O)OCC(=O)c2ccccc2)c1C | n | n | n | n | n | n | n
Cc1ccc2nc(C)c(CN3CCN(c4ccc([N+](=O)[O-])cc4Cl)CC3)n2c1 | n | n | 104 | 51 | n | n | 46 | NR2E3 ag confirm-2=95;VP16 counter=84
COc1cc(OC)c(OC)cc1CNC(=O)c1ccc(COc2ccccc2)cc1 | n | n | n | n | n | n | x | NR2E3 ag confirm-2=n;VP16 counter=n
CCN1CCN(c2ccc(S(=O)(=O)N3CCCCC3)cc2N)CC1 | n | n | n | n | n | n | x
c1ccc(-c2cnc(-c3ccccc3)nn2)cc1 | n | n | n | n | n | n | n
COc1ccc(-c2csc(NC(=O)C3CCN(c4ncnc5sc(C)c(C)c45)CC3)n2)cc1OC | n | n | 78 | 53 | n | n | n | NR2E3 ag confirm-2=74;VP16 counter=79
CCOc1ccc(NC(=O)Cn2cc(C(C)=O)c3ccccc32)cc1 | n | n | n | n | n | n | x
O=[N+]([O-])c1ccc(Cl)c(CN2CCN(c3ncccn3)CC2)c1 | n | n | n | n | n | n | x
O=c1c2ccccc2oc2cc(-c3ccc(CN4CCOCC4)cc3)ccc12 | n | n | n | n | n | n | n
CCOc1c(CNc2nnnn2C)cccc1OC | n | n | n | n | n | n | x
S=c1nc(SCc2ccccc2)[nH]c2ccccc12 | n | n | n | n | n | 35 | x | NR2E3 ag confirm-1=36;PPARg-NCOR2 ag=55;NR2E3 ag confirm-2=n;VP16 counter=n
CCc1ccc(S(=O)(=O)/N=C2\C=C(Nc3ccc(O)cc3)C(=O)c3ccccc32)cc1 | n | x | 113 | 54 | n | n | 52 | NR2E3 ag confirm-2=100;VP16 counter=100
CCN(C(=O)CN1CCN(S(=O)(=O)c2cc(Cl)ccc2Cl)CC1)c1c(N)n(Cc2ccccc2)c(=O)[nH]c1=O | n | n | n | n | n | n | x
O=[N+]([O-])CC(=Nc1ccc(F)cc1)N/N=C\c1oc(O)c2ccccc12 | n | x | x | n | n | n | x
CCc1ccc(CCC(=O)Nc2ncc(Cc3ccccc3Cl)s2)o1 | n | n | n | 66 | n | n | n
O=C(COc1ccc(C(=O)c2ccccc2)cc1)NCc1ccc(F)cc1 | n | n | n | 69 | n | n | n
C=CCNc1nc(-c2ccc(Cl)cc2)cs1 | n | n | n | n | n | n | n
Cc1ccc(S(=O)(=O)Nc2cccc3ncccc23)s1 | n | x | 102 | 83 | n | n | n | NR2E3 ag confirm-2=n;VP16 counter=n
CC(=O)N1CCc2cc(S(=O)(=O)N3CCOCC3)ccc21 | n | n | n | n | n | n | x
SMILES | 697 NFkB inh | GalR3 antag | NR2E3 ag-1 | Jurkat NFkB inh | GASC-1 inh | NR2E3 ag-2 | Jurkat NFkB conf | others
COc1ccc2sc(N(CCCN(C)C)C(=O)c3nc4ccccc4s3)nc2c1 | n | n | n | n | n | n | x
Cc1ccc(NS(=O)(=O)c2ccc(-n3cccn3)cc2)c(Br)c1 | x | n | n | x | x | x | x | NR2E3 ag confirm-2=n;VP16 counter=n
Cn1nnnc1Sc1ncnc2scc(-c3ccc(Br)cc3)c12 | n | n | n | n | x | x | x | NR2E3 ag confirm-2=n;VP16 counter=n
COc1ccc(-c2nn(-c3ccccc3)cc2/C=C(/C#N)C(N)=O)cc1[N+](=O)[O-] | n | n | n | n | n | n | x
O=C(Nc1ccccc1C(F)(F)F)c1cc2ccccc2o1 | n | n | n | n | n | n | n
Nc1ccc(Oc2ccccc2-c2ccccc2)cc1 | n | n | n | n | n | n | x | NR2E3 ag confirm-2=n;VP16 counter=n
COc1ccc(-c2nnc(SCC(=O)/C(C#N)=C(\C)N)o2)cc1 | n | n | n | n | n | n | n
Cc1c(C)n(Cc2ccccc2)c2ncnc(Cl)c12 | n | n | n | n | n | n | x
CC1CCCCC1Nc1ncnc2sccc12 (stereo not drawn) | n | n | n | n | n | n | x | NR2E3 ag confirm-2=n;VP16 counter=n
C=CS(=O)(=O)c1ccc(Oc2ccc(S(=O)(=O)C=C)cc2)cc1 | n | n | 91 | 78 | n | n | 91 | NR2E3 ag confirm-2=n;VP16 counter=n
COc1ccc(-n2nc3cc(C)c(N)c(Br)c3n2)cc1 | n | n | n | n | n | n | n
Cc1ccc(N(C(=O)Cn2nnc(-c3ccccc3)n2)C(C(=O)NC2CCCCC2)c2ccccn2)cc1C (stereo not drawn) | n | n | n | n | n | n | x
CCOCCCNCc1cc(Cl)cc(Cl)c1OCC | n | n | n | n | n | n | x
CCC(=O)Oc1ccc(-c2cnc3ccccc3n2)cc1 | n | n | n | n | n | n | x
Nc1ncn([C@@H]2O[C@H](CO)[C@@H](O)[C@H]2O)c(=O)n1 | n | n | n | 80 | n | n | 85 | NR2E3 ag confirm-2=n;VP16 counter=n
COc1ccc(NC(=O)/C(Cl)=C(/Cl)S(=O)Cc2ccccc2)cn1 (stereo not drawn) | n | n | 90 | 95 | n | n | 98 | NR2E3 ag confirm-2=95;VP16 counter=n
CCOC(=O)c1c(C)[nH]c(N=Nc2cccc(OC)c2)c1C | n | n | n | n | n | n | n
O=C(c1ccc2c(c1)OCCO2)N1CCN(c2ccc([N+](=O)[O-])cc2)CC1 | n | x | x | 56 | n | n | n
Cc1ccc2[nH]c(=O)c(CN(Cc3ccccc3)Cc3nnnn3C3CCCC3)cc2c1 | n | n | n | n | n | n | x
Cc1ccc2nc3c(cc(C(N)=S)c(=N)n3CCCOC(C)C)c(=O)n2c1 | n | n | n | n | n | n | x
